Activity calls are given as the source filed them. The calls are words filed in the database; no cut-off is given here.
How the values were obtained:
[1] = system: Schistosoma mansoni; test: Antischistosomal activity against Schistosoma mansoni Puerto Rican infected mouse assessed as reduction in live schistosomes at 349 mg/kg/day, through diet for 14 days; format: functional; details: 336 h
In short: (§1)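 Mice carrying a Puerto Rican strain of S. mansoni received drug mixed into a powdered diet for 14 days, with dose expressed as mg/kg per day. The read-out was the reduction in live schistosomes in the infected mice.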

[2] = system: Schistosoma mansoni; test: Antischistosomal activity against Schistosoma mansoni Puerto Rican infected mouse assessed as infected mouse at 349 mg/kg/day, through diet for 14 days; format: functional; in short: as §1
[3] = system: Schistosoma mansoni; test: Antischistosomal activity against Schistosoma mansoni Puerto Rican infected mouse assessed as infected mouse at 347 mg/kg/day, through diet for 14 days; format: functional; in short: as §1
[4] = system: Schistosoma mansoni; test: Antischistosomal activity against Schistosoma mansoni Puerto Rican infected mouse assessed as reduction in live schistosomes at 347 mg/kg/day, through diet for 14 days; format: functional; details: 336 h; in short: as §1
[5] = system: Schistosoma mansoni; test: Antischistosomal activity against Schistosoma mansoni Puerto Rican infected mouse assessed as reduction in live schistosomes at 336 mg/kg/day, through diet for 14 days; format: functional; details: 336 h; in short: as §1
[6] = system: Schistosoma mansoni; test: Antischistosomal activity against Schistosoma mansoni Puerto Rican infected mouse assessed as infected mouse at 336 mg/kg/day, through diet for 14 days; format: functional; in short: as §1
[7] = system: Schistosoma mansoni; test: Antischistosomal activity against Schistosoma mansoni Puerto Rican infected mouse assessed as reduction in live schistosomes at 297 mg/kg/day, through diet for 14 days; format: functional; details: 336 h; in short: as §1
[8] = system: Schistosoma mansoni; test: Antischistosomal activity against Schistosoma mansoni Puerto Rican infected mouse assessed as infected mouse at 297 mg/kg/day, through diet for 14 days; format: functional; in short: as §1
[9] = system: Schistosoma mansoni; test: Antischistosomal activity against Schistosoma mansoni Puerto Rican infected mouse assessed as reduction in live schistosomes at 298 mg/kg/day, through diet for 14 days; format: functional; details: 336 h; in short: as §1
[10] = system: Schistosoma mansoni; test: Antischistosomal activity against Schistosoma mansoni Puerto Rican infected mouse assessed as infected mouse at 298 mg/kg/day, through diet for 14 days; format: functional; in short: as §1
[11] = system: Schistosoma mansoni; test: Antischistosomal activity against Schistosoma mansoni Puerto Rican infected mouse assessed as infected mouse at 329 mg/kg/day, through diet for 14 days; format: functional; in short: as §1
[12] = system: Schistosoma mansoni; test: Antischistosomal activity against Schistosoma mansoni Puerto Rican infected mouse assessed as reduction in live schistosomes at 329 mg/kg/day, through diet for 14 days; format: functional; details: 336 h; in short: as §1
[13] = system: Schistosoma mansoni; test: Antischistosomal activity against Schistosoma mansoni infected rhesus monkey assessed as temporary egg suppression at 200 mg/kg/day, through gavage for 10 days; format: functional, organism-based
In short: (§2)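 S. mansoni-infected rhesus monkeys were dosed daily by gavage. Assessment was by egg output over time (temporary suppression) and by the number of live and dead worms remaining in the treated animal.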

[14] = system: Schistosoma mansoni; test: Antischistosomal activity against Schistosoma mansoni infected rhesus monkey assessed as removal of all worms at 200 mg/kg/day, through gavage for 5 to 10 days; format: functional, organism-based; in short: as §2
[15] = system: Schistosoma mansoni; test: Antischistosomal activity against Schistosoma mansoni Puerto Rican infected mouse assessed as infected mouse at 400 mg/kg/day, through gavage for 10 days; format: functional
[16] = system: Schistosoma mansoni; test: Antischistosomal activity against Schistosoma mansoni Puerto Rican infected mouse assessed as reduction in live schistosomes at 400 mg/kg/day, through gavage for 10 days; format: functional; details: po, 240 h
[17] = system: Schistosoma mansoni; test: Antischistosomal activity against Schistosoma mansoni Puerto Rican infected mouse assessed as infected mouse at 269 mg/kg/day, through diet for 14 days; format: functional; in short: as §1
[18] = system: Schistosoma mansoni; test: Antischistosomal activity against Schistosoma mansoni Puerto Rican infected mouse assessed as infected mouse at 200 mg/kg/day, through gavage for 5 days; format: functional
[19] = system: Schistosoma mansoni; test: Antischistosomal activity against Schistosoma mansoni Puerto Rican infected mouse assessed as infected mouse at 100 mg/kg/day, through gavage for 10 days; format: functional
[20] = system: Schistosoma mansoni; test: Antischistosomal activity against Schistosoma mansoni Puerto Rican infected mouse assessed as reduction in live schistosomes at 269 mg/kg/day, through diet for 14 days; format: functional; details: 336 h; in short: as §1
[21] = system: Schistosoma mansoni; test: Antischistosomal activity against Schistosoma mansoni Puerto Rican infected mouse assessed as reduction in live schistosomes at 200 mg/kg/day, through gavage for 5 days; format: functional; details: po, 120 h
[22] = system: Schistosoma mansoni; test: Antischistosomal activity against Schistosoma mansoni Puerto Rican infected mouse assessed as reduction in live schistosomes at 100 mg/kg/day, through gavage for 10 days; format: functional; details: po, 240 h
[23] = system: Schistosoma mansoni; test: Antischistosomal activity against Schistosoma mansoni Puerto Rican infected mouse assessed as reduction in live schistosomes at 376 mg/kg/day, through diet for 14 days; format: functional; details: 336 h; in short: as §1
[24] = system: Schistosoma mansoni; test: Antischistosomal activity against Schistosoma mansoni Puerto Rican infected mouse assessed as infected mouse at 376 mg/kg/day, through diet for 14 days; format: functional; in short: as §1
[25] = system: Schistosoma mansoni; test: Antischistosomal activity against Schistosoma mansoni Puerto Rican infected mouse assessed as reduction in live schistosomes at 140 mg/kg/day, through diet for 14 days; format: functional; details: 336 h; in short: as §1
[26] = Toxicity in mouse po dosed through diet for 14 days; format: organism-based; details: in vivo
In short: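 Mice infected with a Puerto Rican strain of *Schistosoma mansoni*; drug mixed into a powdered diet and fed orally for 14 days; doses expressed as mg/kg per day.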

[27] = system: Schistosoma mansoni; test: Antischistosomal activity against Schistosoma mansoni Puerto Rican infected mouse assessed as infected mouse at 140 mg/kg/day, through diet for 14 days; format: functional; in short: as §1

## Cc1cc(Cl)c(Cl)cc1C1(C)NC(=O)NC1=O (centres undefined)
[1]
  inhibition in vivo at 349 mg/kg/day: 48%
[2]
  Activity: 100%

## O=C1NC(=O)C(c2c(Cl)cccc2Cl)N1 (centres undefined)
[3]
  Activity: 100%
[4]
  inhibition in vivo at 347 mg/kg/day: 2%

## CN1C(=O)C(c2cc(Cl)c(Cl)cc2Cl)N(C)C1=O (centres undefined)
[5]
  inhibition in vivo at 336 mg/kg/day: 88%
[6]
  Activity: 83%

## CC1(c2cc(Cl)c(Cl)cc2Cl)NC(=O)NC1=O (centres undefined)
[7]
  inhibition in vivo at 297 mg/kg/day: 90%
[8]
  Activity: 66%

## CC1(c2cccc([N+](=O)[O-])c2)NC(=O)NC1=O (centres undefined)
[9]
  inhibition in vivo at 298 mg/kg/day: 0%
[10]
  Activity: 100%

## O=C1NC(=O)C(c2ccc(Cl)c(Cl)c2)N1 (centres undefined)
[11]
  Activity: 100%
[12]
  inhibition in vivo at 329 mg/kg/day: 0%

## O=C1NC(=O)C(c2cc(Cl)c(Cl)cc2Cl)N1 (centres undefined) [listing 1 of 2 here]
[13]
  inhibition: Dose-dependent effect
[14]
  inhibition: Active

## O=C1NC(=O)C(c2cc(Cl)c(Cl)cc2Cl)N1 (centres undefined) [listing 2 of 2 here]
[11]
  Activity: 67%
[15]
  Activity: 100%
[12]
  inhibition in vivo at 329 mg/kg/day: 80%
[16]
  inhibition in vivo at 400 mg/kg/day: 0%

## O=C1[N-]C(=O)C(c2cc(Cl)c(Cl)cc2Cl)N1.[Na+] (centres undefined)
[17]
  Activity: 100%
[18]
  Activity: 100%
[19]
  Activity: 100%
[20]
  inhibition in vivo at 269 mg/kg/day: 65%
[21]
  inhibition in vivo at 200 mg/kg/day: 86%
[22]
  inhibition in vivo at 100 mg/kg/day: 76%

## CC1(c2ccc(Cl)c(Cl)c2)NC(=O)NC1=O (centres undefined)
[23]
  inhibition in vivo at 376 mg/kg/day: 38%
[24]
  Activity: 100%

## CCN(CC)CCNc1ccc(C)c2sc3ccccc3c(=O)c12.Cl [LUCANTHONE HYDROCHLORIDE]
[25]
  inhibition in vivo at 140 mg/kg/day: 71%
[26]
  MTD at 336 h: 140 mg/kg
[27]
  Activity: 90%

— ChEMBL document CHEMBL3244429, “Antischistosomal effects of 5-(2,4,5-trichlorophenyl)hydantoin and related compounds” (J Med Chem, 1977)
